# Data reported in ChEMBL document CHEMBL1148425, “New fatty acid oxidation inhibitors with increased potency lacking adverse metabolic and electrophysiological properties” (Bioorg Med Chem Lett, 2004).
# Experiments:
# [1] = biological target: T1, Peroxisomal acyl-coenzyme A oxidase 1 (Rattus norvegicus) (UniProt P07872); test: Inhibition of rat heart mitochondrial Palmitoyl-CoA oxidation at 30 uM
# T1 sequence (whole entry): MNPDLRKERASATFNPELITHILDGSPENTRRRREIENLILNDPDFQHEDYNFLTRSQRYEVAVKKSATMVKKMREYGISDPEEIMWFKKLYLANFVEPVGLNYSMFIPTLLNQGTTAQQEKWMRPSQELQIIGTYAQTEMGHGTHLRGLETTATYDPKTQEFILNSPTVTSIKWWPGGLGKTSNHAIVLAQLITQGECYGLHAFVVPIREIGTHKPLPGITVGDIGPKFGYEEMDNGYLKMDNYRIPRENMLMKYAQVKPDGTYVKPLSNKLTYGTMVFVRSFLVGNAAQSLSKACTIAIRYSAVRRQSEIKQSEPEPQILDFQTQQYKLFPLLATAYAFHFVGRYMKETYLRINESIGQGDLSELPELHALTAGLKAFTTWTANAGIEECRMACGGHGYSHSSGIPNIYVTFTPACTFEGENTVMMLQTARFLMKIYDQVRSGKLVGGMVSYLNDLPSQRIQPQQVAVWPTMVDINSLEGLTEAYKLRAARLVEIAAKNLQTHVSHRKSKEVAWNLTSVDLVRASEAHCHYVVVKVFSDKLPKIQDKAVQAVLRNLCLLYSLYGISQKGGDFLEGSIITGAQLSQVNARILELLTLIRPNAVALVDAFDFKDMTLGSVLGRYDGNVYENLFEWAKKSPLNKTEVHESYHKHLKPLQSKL
# Procedure, shortened: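 Rat heart mitochondrial preparations incubated with 1-[¹⁴C]-palmitoylCoA as the long-chain fatty acid oxidation substrate. Oxidation inhibition was reported as % inhibition at the listed test concentration, averaged from two or three measurements.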
# [2] = Metabolic stability (% remaining at 30 mins) in human S9.; format: ADME; conditions: human S9 fraction
# Procedure, shortened: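 Incubated 30 min with human liver S9 (2 mg/mL protein, NADH added), n=2. Reported as % parent remaining.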
SMILES,inhibition [1] [%],remaining at 0.5 h [2] [%]
Cc1nc2cc(OC[C@H](O)CN3CCN(CC(=O)N[C@H](C)c4ccc(F)cc4)CC3)ccc2s1,40,–
Cc1nc2cc(OC[C@H](O)CN3CCN(CC(=O)Nc4ccc5c(c4)CCCC5)CC3)ccc2s1,–,2
Cc1nc2cc(OC[C@H](O)CN3CCN(CC(=O)N[C@H]4CCc5ccccc54)CC3)ccc2s1,–,1
Cc1nc2cc(OC[C@H](O)CN3CCN(CC(=O)N[C@@H](C)c4ccc(F)cc4)CC3)ccc2s1,–,10
Cc1nc2cc(OC[C@H](O)CN3CCN(CC(=O)N[C@@H]4CCc5ccccc54)CC3)ccc2s1,50,–
Cc1nc2cc(OC[C@H](O)CN3CCN(CC(=O)Nc4cccc5nsnc45)CC3)ccc2s1,–,11
Cc1nc2cc(OC[C@H](O)CN3CCN(CC(=O)N[C@H]4CCCc5ccccc54)CC3)ccc2s1,–,2
Cc1nc2cc(OC[C@H](O)CN3CCN(CC(=O)Nc4ccc(C(F)(F)F)cc4)CC3)ccc2s1,–,28
Cc1nc2cc(OC[C@H](O)CN3CCN(CC(=O)NC4Cc5ccccc5C4)CC3)ccc2s1,–,2

# The next lines start with the values.
inhibition [1] [%],remaining at 0.5 h [2] [%],SMILES
24,–,Cc1nc2cc(OC[C@H](O)CN3CCN(CC(=O)N[C@H](C)c4cccc5ccccc45)CC3)ccc2s1
–,10,Cc1nc2cc(OC[C@H](O)CN3CCN(CC(=O)N[C@@H](C)c4cccc5ccccc45)CC3)ccc2s1
–,45,Cc1nc2cc(OC[C@H](O)CN3CCN(CC(=O)N[C@H](C)c4ccc5ccccc5c4)CC3)ccc2s1
–,29,Cc1nc2cc(OC[C@H](O)CN3CCN(CC(=O)Nc4ccc(Cl)c(Cl)c4)CC3)ccc2s1
–,23,Cc1nc2cc(OC[C@H](O)CN3CCN(CC(=O)N[C@@H](C)c4ccccc4)CC3)ccc2s1
23,–,Cc1nc2cc(OC[C@H](O)CN3CCN(CC(=O)N[C@H](C)c4ccccc4)CC3)ccc2s1
–,15,Cc1nc2cc(OC[C@H](O)CN3CCN(CC(=O)Nc4cccc(Oc5ccccc5)c4)CC3)ccc2s1
–,2,Cc1nc2cc(OC[C@H](O)CN3CCN(CC(=O)Nc4cccc5ncccc45)CC3)ccc2s1
40,–,Cc1cc(NC(=O)CN2CCN(C[C@@H](O)COc3ccc4sc(C)nc4c3)CC2)c2ccccc2n1
–,50,Cc1nc2cc(OC[C@H](O)CN3CCN(CC(=O)Nc4cccc5ccccc45)CC3)ccc2s1
42,–,Cc1nc2cc(OC[C@H](O)CN3CCN(CC(=O)Nc4ccc(C#N)cc4)CC3)ccc2s1
–,15,Cc1nc2cc(OC[C@H](O)CN3CCN(CC(=O)Nc4ccc5c(c4)CCC5)CC3)ccc2s1
